Test results taken from ChEMBL document CHEMBL1156205, “Synthesis and antibacterial activity of new 9-O-arylpropenyloxime ketolides” (2010).
Converted amounts (≈) assume the structure as drawn.

Key:
Type in all cases: functional
[1] = tested on: Streptococcus pneumoniae; assay: Antibacterial activity against penicillin intermediate-resistant Streptococcus pneumoniae isolate I3 by agar dilution method
Method in brief: (§1)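 MIC determined by agar dilution on Mueller–Hinton agar against clinically isolated penicillin-intermediate-resistant S. pneumoniae.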

[2] = tested on: Streptococcus pneumoniae; assay: Antibacterial activity against penicillin intermediate-resistant Streptococcus pneumoniae isolate I2 by agar dilution method; method in brief: as §1
[3] = tested on: Streptococcus pneumoniae; assay: Antibacterial activity against penicillin intermediate-resistant Streptococcus pneumoniae isolate I1 by agar dilution method; method in brief: as §1
[4] = tested on: Staphylococcus aureus; assay: Antibacterial activity against methicillin-resistant Staphylococcus aureus 2 by agar dilution method
Method in brief: (§2)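 MIC determined by agar dilution on Mueller–Hinton agar against clinical strains of methicillin-resistant S. aureus.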

[5] = tested on: Staphylococcus aureus; assay: Antibacterial activity against methicillin-susceptible Staphylococcus aureus ATCC 29213 by agar dilution method
Method in brief: (§3)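 MIC determined by agar dilution on Mueller–Hinton agar against reference strains.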

[6] = tested on: Streptococcus pyogenes; assay: Antibacterial activity against Streptococcus pyogenes isolate 2 by agar dilution method
Method in brief: (§4)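 MIC measured by agar dilution on Mueller–Hinton agar. Strains were a reference culture and clinically isolated strains. The pneumococcal isolates were penicillin-susceptible clinical isolates.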

[7] = tested on: Streptococcus pyogenes; assay: Antibacterial activity against Streptococcus pyogenes isolate 3 by agar dilution method; method in brief: as §4
[8] = tested on: Staphylococcus aureus; assay: Antibacterial activity against methicillin-resistant Staphylococcus aureus 3 by agar dilution method; method in brief: as §2
[9] = tested on: Staphylococcus aureus; assay: Antibacterial activity against methicillin-susceptible Staphylococcus aureus isolate 3 by agar dilution method
Method in brief: (§5)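 MIC determined by agar dilution on Mueller–Hinton agar against clinically isolated methicillin-susceptible S. aureus.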

[10] = tested on: Staphylococcus aureus; assay: Antibacterial activity against methicillin-susceptible Staphylococcus aureus isolate 2 by agar dilution method; method in brief: as §5
[11] = tested on: Staphylococcus aureus; assay: Antibacterial activity against methicillin-susceptible Staphylococcus aureus isolate 1 by agar dilution method; method in brief: as §5
[12] = tested on: Streptococcus pneumoniae; assay: Antibacterial activity against penicillin-susceptible Streptococcus pneumoniae isolate S2 by agar dilution method; method in brief: as §4
[13] = tested on: Streptococcus pyogenes; assay: Antibacterial activity against Streptococcus pyogenes ATCC 8668 by agar dilution method; method in brief: as §4
[14] = tested on: Streptococcus pneumoniae; assay: Antibacterial activity against Streptococcus pneumoniae ATCC 49619 by agar dilution method; conditions: ATCC49619; method in brief: as §3
[15] = tested on: Streptococcus pneumoniae; assay: Antibacterial activity against penicillin-susceptible Streptococcus pneumoniae isolate S1 by agar dilution method; method in brief: as §4
[16] = tested on: Streptococcus pyogenes; assay: Antibacterial activity against Streptococcus pyogenes isolate 1 by agar dilution method; method in brief: as §4
[17] = tested on: Staphylococcus aureus; assay: Antibacterial activity against methicillin-resistant Staphylococcus aureus 1 by agar dilution method; method in brief: as §2

Row | SMILES | MIC50 [1] [µM] | MIC50 [2] [µM] | MIC50 [3] [µM] | MIC [4] [µg/mL] | MIC [5] [µg/mL] | MIC [6] [µg/mL] | MIC [7] [µg/mL] | MIC [8] [µg/mL] | MIC [1] [µg/mL] | MIC [9] [µg/mL] | MIC [10] [µg/mL] | MIC [11] [µg/mL] | MIC [12] [µg/mL] | MIC [13] [µg/mL] | MIC [2] [µg/mL] | MIC [3] [µg/mL] | MIC [14] [µg/mL] | MIC [15] [µg/mL] | MIC [16] [µg/mL] | MIC [17] [µg/mL]
1 | CC[C@H]1OC(=O)[C@H](C)[C@@H](O[C@H]2C[C@@](C)(OC)[C@@H](O)[C@H](C)O2)[C@H](C)[C@@H](O[C@@H]2O[C@H](C)C[C@H](N(C)C)[C@H]2O)[C@](C)(O)C[C@@H](C)C(=O)[C@H](C)[C@@H](O)[C@]1(C)O [ERYTHROMYCIN] | > 128 | > 128 | > 128 |  |  |  |  |  |  |  |  |  |  |  |  |  |  |  |  | 
2 | CC[C@H]1OC(=O)[C@H](C)C(=O)[C@H](C)[C@@H](O[C@@H]2O[C@H](C)C[C@H](N(C)C)[C@H]2O)[C@](C)(OC)C[C@@H](C)/C(=N\OC/C=C/c2ccc(OC)cc2)[C@H](C)[C@@H](O)[C@]1(C)O |  |  |  | 126 (≈ 168 µM) | 2 (≈ 2.67 µM) | 0.5 (≈ 0.668 µM) | 0.5 (≈ 0.668 µM) | 2 (≈ 2.67 µM) | 0.5 (≈ 0.668 µM) | 1 (≈ 1.34 µM) | 1 (≈ 1.34 µM) | 2 (≈ 2.67 µM) | 0.25 (≈ 0.334 µM) | 0.5 (≈ 0.668 µM) | 0.5 (≈ 0.668 µM) | 64 (≈ 85.5 µM) | 0.5 (≈ 0.668 µM) | 0.25 (≈ 0.334 µM) | 0.25 (≈ 0.334 µM) | 128 (≈ 171 µM)
3 | CC[C@H]1OC(=O)[C@H](C)C(=O)[C@H](C)[C@@H](O[C@@H]2O[C@H](C)C[C@H](N(C)C)[C@H]2O)[C@](C)(OC)C[C@@H](C)/C(=N\OC/C=C/c2cccnc2)[C@H](C)[C@@H](O)[C@]1(C)O |  |  |  | 128 (≈ 178 µM) | 0.5 (≈ 0.695 µM) | 0.06 (≈ 0.0833 µM) | 0.06 (≈ 0.0833 µM) | 0.5 (≈ 0.695 µM) | 0.06 (≈ 0.0833 µM) | 0.25 (≈ 0.347 µM) | 0.25 (≈ 0.347 µM) | 0.25 (≈ 0.347 µM) | 0.06 (≈ 0.0833 µM) | 0.25 (≈ 0.347 µM) | 0.25 (≈ 0.347 µM) | 64 (≈ 88.9 µM) | 0.125 (≈ 0.174 µM) | 0.06 (≈ 0.0833 µM) | 0.06 (≈ 0.0833 µM) | 128 (≈ 178 µM)
4 | CC[C@H]1OC(=O)[C@H](C)C(=O)[C@H](C)[C@@H](O[C@@H]2O[C@H](C)C[C@H](N(C)C)[C@H]2O)[C@](C)(OC)C[C@@H](C)/C(=N\OC/C=C/c2cccc(OC)c2)[C@H](C)[C@@H](O)[C@]1(C)O |  |  |  | 128 (≈ 171 µM) | 2 (≈ 2.67 µM) | 1 (≈ 1.34 µM) | 1 (≈ 1.34 µM) | 2 (≈ 2.67 µM) | 64 (≈ 85.5 µM) | 2 (≈ 2.67 µM) | 2 (≈ 2.67 µM) | 2 (≈ 2.67 µM) | 0.25 (≈ 0.334 µM) | 1 (≈ 1.34 µM) | 1 (≈ 1.34 µM) | 64 (≈ 85.5 µM) | 1 (≈ 1.34 µM) | 0.25 (≈ 0.334 µM) | 0.25 (≈ 0.334 µM) | 128 (≈ 171 µM)
5 | CC[C@H]1OC(=O)[C@H](C)C(=O)[C@H](C)[C@@H](O[C@@H]2O[C@H](C)C[C@H](N(C)C)[C@H]2O)[C@](C)(OC)C[C@@H](C)/C(=N\OC/C=C/c2cccs2)[C@H](C)[C@@H](O)[C@]1(C)O |  |  |  | 128 (≈ 177 µM) | 0.5 (≈ 0.69 µM) | 0.06 (≈ 0.0828 µM) | 0.06 (≈ 0.0828 µM) | 0.25 (≈ 0.345 µM) | 0.125 (≈ 0.172 µM) | 0.25 (≈ 0.345 µM) | 0.25 (≈ 0.345 µM) | 0.5 (≈ 0.69 µM) | 0.06 (≈ 0.0828 µM) | 0.06 (≈ 0.0828 µM) | 0.125 (≈ 0.172 µM) | 32 (≈ 44.1 µM) | 0.06 (≈ 0.0828 µM) | 0.06 (≈ 0.0828 µM) | 0.06 (≈ 0.0828 µM) | 128 (≈ 177 µM)
6 | CC[C@H]1OC(=O)[C@H](C)C(=O)[C@H](C)[C@@H](O[C@@H]2O[C@H](C)C[C@H](N(C)C)[C@H]2O)[C@](C)(OC)C[C@@H](C)/C(=N\OC/C=C/c2ccc3c(c2)CCC3=O)[C@H](C)[C@@H](O)[C@]1(C)O |  |  |  | 128 (≈ 166 µM) | 1 (≈ 1.29 µM) | 0.25 (≈ 0.323 µM) | 0.25 (≈ 0.323 µM) | 1 (≈ 1.29 µM) | 8 (≈ 10.3 µM) | 1 (≈ 1.29 µM) | 1 (≈ 1.29 µM) | 1 (≈ 1.29 µM) | 0.06 (≈ 0.0776 µM) | 0.25 (≈ 0.323 µM) | 0.25 (≈ 0.323 µM) | 64 (≈ 82.8 µM) | 0.25 (≈ 0.323 µM) | 0.06 (≈ 0.0776 µM) | 0.06 (≈ 0.0776 µM) | 128 (≈ 166 µM)
